Screens (PubChem)
Calb FLC: C. albicans growth modulation with fluconazole; C. albicans CaCi-2 (fluconazole-resistant clinical isolate) + fluconazole, Alamar Blue growth, 48 h; growth inhibition, % (test concentration not listed); 300,000 compounds, 0.57% hits; AID 1979;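 active = growth inhibition above about 58% in most replicates, limit read from the data, passing the limit was not always enough; inconclusive = exactly half the replicates above a set limit; inactive = most replicates below a set limit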;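 also: all wells also contain fluconazole at 8 µg/ml as a sub-toxic cotreatment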
CSC inhib: cancer stem cell inhibition | 300,000 compounds, 1.1% hits | cancer stem cell-like cells viability, luminescence | inhibition, % at 7.5 µM; in the data active = inhibition above about 75%; inconclusive = no clear call, values can overlap the other calls; tested in HMLE shEcad cells
A1 inh: inhibitors of the anti-apoptotic protein A1, read as caspase activation; MEF A1-2A-BIM cells, Caspase-Glo 3/7 luminescence, 3 h; percent of clofoctol response, vehicle zero; AID 2462; caspase activation, % (concentration not given with the values); 330,000 compounds, 0.066% hits;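 active = over half of replicate activation scores above 10%, or exactly half above 10 with the replicate mean above 10; inconclusive = replicate mean below 10 yet half the replicates above 10; inactive = over half of replicates below 10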
H9c2 TAG inh: inhibitors of triacylglycerol accumulation | H9c2 cells, Nile Red lipid (TAG) fluorescence; cells loaded with 200 µM oleic acid | inhibition, % at 12.5 µM | 230,000 compounds, 0.66% hits;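 active = pattern-corrected inhibition of lipid staining of at least 50% with the nuclear-stain viability signal not falling by more than 50%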
Beta apoptosis: blocks beta cell apoptosis. INS-1E cytokine-induced death, ATP luminescence, 48 h; percent of positive-control rescue, neutral wells zero. 300,000 compounds, 0.8% hits. protection from apoptosis, % (concentration not given with the values). AID 435005;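 active = Every replicate reaches about 75%, or at least half do and their mean reaches it too, limit read from the data; inconclusive = At least half of replicates reach the limit but their mean does not; inactive = Under half of replicates reach the limit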;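 also: higher means more ATP so stronger rescue from cytokine killing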
T cruzi inh: blocks replication of Trypanosoma cruzi. T. cruzi beta-gal in NIH3T3, luminescence, 90 h. inhibition, % (concentration not given with the values). 300,000 compounds, 1.4% hits. AID 1885;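 active = mean inhibition across valid replicates above about 55%, limit read from the data; inconclusive = mean below that limit but half or more replicates reach it; inactive = mean below it, under half of replicates reach it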;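 also: signal also drops with host cell toxicity which is not excluded here; higher percent means less beta-gal luminescence so fewer parasites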
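System: mouse NIH/3T3 fibroblasts infected with β-gal-expressing T. cruzi Tulahuen C4 / Input: NIH/3T3 cells, 5,000 per well / Buffer or medium: Low-serum DMEM with 2% FBS / Probe or stimulus: 5000 reporter trypomastigotes per well / Schedule: ≥90 h infection period, 3 h prior cell attachment / Measured by: GalScreen luminescence, 60 min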
Hits are given with their value; n = inactive; u = inconclusive; x = not tested or not shown. A selection: hits, their analogues and other compounds. The true share with any hit is near 3.1%.

SMILES | Calb FLC | CSC inhib | A1 inh | H9c2 TAG inh | Beta apoptosis | T cruzi inh
CN(C(=O)COC(=O)c1cccc(S(=O)(=O)N2CCOCC2)c1)C1CCS(=O)(=O)C1 (stereo not given) | n | n | n | n | n | n
Brc1cc2c(cc1Br)OCCOCCOCCOCCO2 | n | n | n | n | n | n
O=S(=O)(c1ccc2ccccc2c1)N1CCC(c2nc(-c3ccncc3)no2)CC1 | n | n | n | x | n | 71
Cc1ccc2nc3c(cc(C(N)=S)c(=N)n3CCCOC(C)C)c(=O)n2c1 | n | x | n | x | n | 63.8
O=C1[C@H](c2ccccc2)[C@@H](c2ccccc2)N1c1ccncc1 | x | x | x | n | x | x
COc1ccccc1CCNC(=O)C(=O)Nc1cc2c3c(c1)CC(=O)N3CCC2 | n | n | n | n | n | n
COCCNC(=O)c1cc(-c2cccnc2)nc2ccc(Br)cc12 | n | n | n | x | n | n
NC(=O)COC(=O)c1ccc(Cl)c(S(=O)(=O)N(Cc2ccccc2)c2ccc(Cl)cc2)c1 | n | n | n | n | n | n
COc1cc([N+](=O)[O-])c(N2CCOCC2)c([N+](=O)[O-])c1OC | n | n | n | n | n | 75
c1ccc(Cc2ccc(OCCCNC3CCCC3)cc2)cc1 | n | n | n | x | n | 67
CC(C)c1ccc2[nH]c(O)c(N=NC(=O)c3cccc(S(=O)(=O)Nc4ccc(Cl)cc4)c3)c2c1 | n | x | 13.3 | n | n | n
CCCCN(Cc1nc2ccccc2c(=O)[nH]1)C(=O)CN1C(=O)NC2(CCCCC2)C1=O | x | n | n | n | n | x
COc1ccc(/C=C2\N=C(SC)NC2=O)cc1 | 90 | n | n | n | n | n
CSCCOC(=O)c1[nH]c2c(c1C)C(=O)CC(c1ccco1)C2 (stereo not given) | n | n | n | 56.1 | n | n
Cc1ccc2c(c1)sc[n+]2Cc1ccccc1 | n | n | n | x | n | 54.6
Oc1ccc(Br)cc1-c1cc(-c2ccccc2)n[nH]1 | n | 120 | n | n | n | n
COc1ccc(/C=C2\SC(=S)N(CCC(=O)NCCCn3ccnc3)C2=O)cc1 | n | n | n | x | n | n
CCOc1ccc(NC(=O)c2cccc(NC(C)=O)c2)cc1S(=O)(=O)N1CCCC1 | x | x | x | n | x | x
O=C(Nc1ccc(Nc2ccccc2)cc1)c1cccc(F)c1 | n | 75 | n | x | n | n
COc1ccc(-c2cc(C)no2)cc1S(=O)(=O)N(C)c1cccc(C)c1 | 92 | n | n | x | n | n
O=C(C1=C[C@@H](c2ccc(C(F)(F)F)cc2)C[C@@H](OCCCCO)O1)N1CCN(Cc2ccccc2)CC1 | n | n | n | n | 116 | n
Cc1cc(C)c2nc(N(CCCN(C)C)C(=O)c3ccc4c(c3)OCCO4)sc2c1 | n | n | n | n | x | 56.9
CN(C)CCN(Cc1ccco1)C(=O)c1cc2c(Cl)nc3ccccc3c2s1 | n | n | n | n | n | 63
O=C(c1ccc(Cn2c(=O)[nH]c3ccsc3c2=O)cc1)N1CCN(c2ccccc2)CC1 | n | n | n | n | n | n
Cc1ccsc1C(=O)N1CCC1(C)C(=O)NS(=O)(=O)c1cccc(F)c1 (stereo not given) | x | x | x | n | x | x
SMILES | Calb FLC | CSC inhib | A1 inh | H9c2 TAG inh | Beta apoptosis | T cruzi inh
S=C(Nc1ccc(Nc2ccccc2)cc1)Nc1ccccn1 | n | n | n | n | 86 | n
COc1ccc(OCc2n(CC(=O)OC3CC(C)CCC3C(C)C)c3ccccc3[n+]2C)cc1 (stereo not given) | n | n | n | n | 99.7 | n
O=c1c2cc(N3CCOCC3)ccc2[nH]c(=S)n1Cc1ccc(Cl)cc1 | n | n | n | x | n | n
COC(=O)c1[nH]c2cc(OC)c(OC)cc2c1NC(=O)CN1C[C@H]2C[C@@H](C1)c1cccc(=O)n1C2 | x | n | n | x | n | x
O=C(Nc1ncc([N+](=O)[O-])s1)c1cccs1 | 108 | n | n | n | n | n
CCN1CCN(c2oc(COc3ccc(-c4ccccc4)cc3)nc2C#N)CC1 | n | n | n | x | n | 60.9
CCC(=O)c1ccccc1OCCCN1CCC(Cc2ccccc2)CC1 | n | n | n | n | n | n
O=C(O)CCCCCCCCc1cn(Cc2ccc(C(=O)c3ccccc3)cc2)nn1 | n | n | n | n | n | 55.6
CCOC(=O)c1c(NC(=O)C[n+]2ccc(Cc3ccccc3)cc2)sc(C)c1C | n | n | n | n | 78 | 59
Cc1c(C(=O)NCC2COc3ccccc3O2)oc2ccc(S(=O)(=O)N3CCOCC3)cc12 (stereo not given) | n | n | n | n | n | n
O=[N+]([O-])c1cccc(-c2cn3nc(-c4ccccc4)c(-c4ccccc4)nc3n2)c1 | n | n | n | n | 97.9 | n
Cc1ccccc1OCCC(=O)OCC(=O)NC1CCS(=O)(=O)C1 (stereo not given) | n | n | n | n | x | n
CCCCOc1ncnc2c1[nH]c1ccccc12 | n | n | n | x | n | n
Clc1cccc(CN2CCCCCC2)c1 | n | n | n | n | n | n
CCc1ccc(C2NC(=S)NC3=C2C(=O)N(c2ccccc2OC)C(c2ccc(CC)cc2)N3)cc1 (stereo not given) | n | x | n | n | n | n
CC1=C(C)/C(=N\OS(=O)(=O)c2ccccc2)C=CC1=O | n | n | n | n | 113.2 | 54.8
COc1cccc(C(=O)NC2CCN(C(=O)N3c4ccccc4Sc4ccccc43)CC2)c1 | n | n | n | x | n | 69.5
C[C@H](CO)N1C[C@H](C)[C@@H](CN(C)Cc2ccncc2)Oc2c(NC(=O)C3CC3)cccc2C1=O | x | n | n | n | n | x
Cc1cc(C)c(NC(=O)CN2C(=O)CC(C)S(=O)(=O)c3ccccc32)c(C)c1 (stereo not given) | n | n | n | x | n | n
O=C(Nc1ccc(Cl)c(Cl)c1)Nc1nc(-c2ccccc2)cs1 | n | n | n | x | n | 64
COc1ccc(C(=O)N/N=C(\Cc2ncc[nH]2)c2ccccc2)cc1 | 98 | n | n | n | n | 66
O=C(NCCN1CCOCC1)C1CC(=O)N(c2cccc(C(F)(F)F)c2)C1 (stereo not given) | x | x | x | n | x | x
Brc1ccc2c(c1)OCCOCCOc1cc(Br)ccc1OCCOCCOCCO2 | n | n | n | x | n | 64.9
CN(C)CCCN(C(=O)c1ccc(S(=O)(=O)N2CCOCC2)cc1)c1nc2ccc(F)cc2s1 | n | n | n | n | x | 64.9
C=CCSc1cc(C)nc2c(-c3ccc(Cl)cc3)c(C)nn12 | u | n | n | x | n | n
N#C/C(=C\c1ccc(N2CCOCC2)o1)C(=O)Nc1ccc(O)cc1 | n | n | n | x | n | n
COc1ccccc1CNc1nc(-c2cc(C)n(C)c2C)cs1 | x | x | x | n | x | x
O=C(CCC1CCN(C(=O)CC2=CCCCC2)CC1)NCc1ccc(F)cc1 | x | x | x | n | x | x
COc1ccc(-n2ncc(Cl)c(Cl)c2=O)cc1 | n | x | x | x | x | 56.7
Cc1ccc(C)c(S(=O)(=O)NC(C)C(=O)NCc2ccccn2)c1 (stereo not given) | n | n | n | n | x | n
